Calls of active or inactive are those of the source.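 The calls were made as follows: active = viability loss with fitted half-maximal concentration at most ten times the top valid dose; inconclusive = flat fit with 30 to 70% inhibition, or poor fit; inactive = the rest, including rising signal.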
How the values were obtained:
[1] = tested on: SK-MEL-5 viability, CellTiter-Glo ATP luminescence, 24 h; assay: SK-MEL-5 parental cell viability loss, dose response, orthogonal assay for MITF inhibitor project, CellTiter-Glo luminescence, dry powder samples (AID 540347)
Method in brief: (§1)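 Assay system: SK-MEL-5 melanoma cell line / Compound: Multiple-concentration series, compounds delivered by pin transfer / Schedule: 24 h compound exposure 37 °C, 5 min RT readout / Measured by: CellTiter-Glo luminescence measuring cellular ATP / Measure: cell viability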

[2] = as above; details: SK-MEL-5 viability, CellTiter-Glo ATP luminescence, 24 h; at 35 µM (top of the series)
Method in brief: as §1

Structure (SMILES)	IC50 [1] [µM]	activity change, negative = inhibition [2]
CCN1c2ccccc2NC2N=C(OC)C(c3ccccc3)C21 (stereo not given)	4.78	–
CCN1CCN(C2=C(NS(=O)(=O)c3ccc(Br)cc3)C(=O)c3ccccc3C2=O)CC1	33.5	–
CC1=NNC(=O)/C1=C\c1cn(-c2ccccc2)nc1-c1ccc(F)cc1	25.4	–
CC(C)C(CCNC1CCN(C)CC1)c1ccc(Cl)cc1 (stereo not given)	36.5	–
Cc1oc(-c2ccc(Cl)cc2)nc1CN1CCC(C(=O)NCCCN2CCCC(C)C2)CC1 (stereo not given)	–	-12.1% (inactive)
CCN(CC)CCNC(=O)c1c(C)n(-c2ccccc2)c2cc(Br)c(OC)cc12	–	-13.7% (inactive)
CC1(C)CC(NC(=O)c2ccc(Cl)c(S(=O)(=O)N(Cc3ccccc3)c3ccccc3)c2)CC(C)(C)N1	29.2	–
O=C(Nc1ccc(-c2nc3ncccc3o2)cc1)c1ccc([N+](=O)[O-])o1	–	6.95% (inactive)
CC1CCN(CC(CS(=O)(=O)c2ccc([N+](=O)[O-])cc2)N2CCC(C)CC2)CC1 (stereo not given)	–	3.72% (inactive)
Cc1nc2ccccc2n1/N=C/c1ccc([N+](=O)[O-])s1	9.51	–
Cc1cc(C(C)(C)C)cc(C)c1Cn1c2[n+](c3ccc(C(F)(F)F)cc31)CCCCC2	27.1	–
Cc1ccc(C(O)(c2ccc(C)c(C)c2)C2CN3CCC2CC3)cc1C (stereo not given)	–	-2.1% (inactive)
COc1cc(/C=N/NC(N)=O)c(Br)cc1OCC(=O)Nc1ccccc1C	–	-15.2% (inactive)
Cc1ccc(C(C)C)c(OCc2nn(CC(=O)c3ccc(Cl)cc3)c3[n+]2CCCCC3)c1	–	-4.44% (inactive)
Cc1ccc(C(=O)N/N=C/c2ccc([N+](=O)[O-])s2)cc1	–	-12.1% (inactive)
COc1cc2c(cc1OC)C(c1ccccc1)N(C(=O)CCl)CC2 (stereo not given)	28.4	–
CC1CCCCC1NC(=O)/C(C#N)=C/C=C/c1ccccc1[N+](=O)[O-] (stereo not given)	–	9.93% (inactive)
Cc1[nH]c2ccccc2c1C(=O)CCl	27.7	–
CCN1CCCC1CNC(=O)c1ccc2c(c1)NC(=O)/C(=C\c1ccc(C)cc1)S2 (stereo not given)	29.1	–
C=CCNC1=C(Cl)C(=O)c2ccccc2C1=O	14.3	–
CN(C)CCCNC(=O)/C(=C\c1ccc(-c2ccc(Br)cc2)o1)NC(=O)c1ccccc1	32	–
N=c1n(CCN2CCCC2)c2ccccc2n1CC(O)c1ccc(Cl)c(Cl)c1 (stereo not given)	30.5	–
O=c1c(Cl)c2oc3ccccc3nc-2c2ccccc12	24.7	–
COc1ccc(S(=O)(=O)N(C(C)=O)c2ccc(OC(C)=O)c3ccccc23)cc1[N+](=O)[O-]	6.58	–
O=C(COc1ccccc1)N/N=C/c1ccc([N+](=O)[O-])o1	35.5	–
